Test results reported in publication PMC4203516 (Autophagy, 2014).
Several values for one entry are separate records, joined by “and”; a condition that tells them apart may be missing. Identical values can stand only once. Entries after “also recorded” stand apart in the source; their conditions may differ.

Assays:
Type in all cases: in vivo, human
advanced melanoma = assay: RECIST 1.0 response and progression-free survival, melanoma patients
Outline: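 Patients received IV temsirolimus 25 mg weekly, with a 1-wk single-agent run-in, then daily oral HCQ, treated until progression. Patients were evaluable for response after completing ≥2 wk of concurrent HCQ and temsirolimus. Progression was defined as >20% increase in measurable disease or appearance of a new lesion. Non-evaluable patients were replaced.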

[1] = HCQ whole blood population pharmacokinetics
[2] = Phase I dose escalation: adverse events and dose-limiting toxicities
Outline: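 Open-label, single-institution 3 + 3 escalation. IV temsirolimus 25 mg weekly was infused over 30 min after IV diphenhydramine 25–50 mg premedication. A 1-wk temsirolimus-alone run-in preceded daily oral HCQ (200, 400, 800, 1200 mg), split ≥6 h apart above 200 mg. Cycles lasted 4 wk. The DLT window was the first 6 wk, later 5 wk. Toxicity-evaluable patients took ≥1 HCQ dose. Blood counts were weekly, then every 2 wk.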

[3] = Melanoma patients, HCQ dose cohort 200–800 + TEM, N=6
[4] = Melanoma patients, HCQ dose cohort 1200 + TEM, N=13
[5] = melanoma expansion, of 12 patients, HCQ 1200 mg/d + TEM
[6] = population PK, 1000 bootstrap runs
[7] = population PK, whole blood, 34 patients, oral HCQ
[8] = Total, all HCQ doses + TEM 25 mg weekly, N=39
[9] = daily HCQ 200 mg + TEM 25 mg weekly, N=11
[10] = daily HCQ 400 mg + TEM 25 mg weekly, N=3
[11] = daily HCQ 800 mg + TEM 25 mg weekly, N=9
[12] = daily HCQ 1200 mg + TEM 25 mg weekly, N=16

CCN(CCO)CCCC(C)Nc1ccnc2cc(Cl)ccc12 (centres unmarked) [HCQ, hydroxychloroquine]
PD (progressive disease), patients (advanced melanoma; [3]): 1
PR (partial response), patients (advanced melanoma; [3]): 0
PD (progressive disease), patients (advanced melanoma; [4]): 4
PR (partial response), patients (advanced melanoma; [4]): 0
PD (progressive disease), % (advanced melanoma; Melanoma patients, Total, N=19): 26%
PD (progressive disease), patients (advanced melanoma; Melanoma patients, Total, N=19): 5
PR (partial response), patients (advanced melanoma; Melanoma patients, Total, N=19): 0
Median progression-free survival (advanced melanoma; evaluable melanoma patients, HCQ 1200 mg/d + TEM, 95%CI 2–6 mo): 3.5 mo
Patients with some degree of tumor shrinkage (waterfall plot) (advanced melanoma; [5]): 6
Patients with some degree of tumor shrinkage, % (advanced melanoma; [5]): 50%
Vd/F ([1]; human, whole blood, po): 865 L
Cl/F, apparent oral clearance, bootstrap estimate [1, 6]: 15.953 L/h
Ka, absorption rate constant, bootstrap estimate [1, 6]: 0.758 h
Q, intercompartmental clearance, bootstrap estimate [1, 6]: 26.421 L/h
Tlag, absorption lag time, bootstrap estimate [1, 6]: 0.564 h
V2/F, apparent peripheral volume of distribution, bootstrap estimate [1, 6]: 3285.0246 L
V/F, apparent central volume of distribution, bootstrap estimate [1, 6]: 496.0499 L
Cl/F, apparent oral clearance, model estimate [1, 7]: 17.517 L/h
Ka, absorption rate constant, model estimate [1, 7]: 0.649 h
Q, intercompartmental clearance, model estimate [1, 7]: 26.067 L/h
Tlag, absorption lag time, model estimate [1, 7]: 0.399 h
V2/F, apparent peripheral volume of distribution, model estimate [1, 7]: 3236.73 L
Time to steady-state of HCQ blood concentrations, average ([1]; simulated from final PK model for individual patients): 350 h and 360 h
Blood HCQ AUC, Cmax, Cmin and Cavg relationship to dose ([1]; simulated steady-state, 200–1200 mg/d): proportional to daily HCQ dose
Anal fissure G1–2, % [2, 8]: 5%
Anal fissure G1–2, patients [2, 8]: 2
Anemia G1–2, patients [2, 8]: 4
Anemia G3–4, patients [2, 8]: 4
Anorexia G1–2, % [2, 8]: 41%
Anorexia G1–2, patients [2, 8]: 16
Anorexia G3–4, % [2, 8]: 8%
Anorexia G3–4, patients [2, 8]: 3
Constipation G1–2, % [2, 8]: 13%
Constipation G1–2, patients [2, 8]: 5
Diarrhea G1–2, patients [2, 8]: 7
Dizziness G1–2, % [2, 8]: 5%
Dizziness G1–2, patients [2, 8]: 2
Dysguesia G1–2, patients [2, 8]: 2
Dysguesia G3–4, patients [2, 8]: 1
Elevated creatinine G1–2, patients [2, 8]: 2
Elevated creatinine G3–4, patients [2, 8]: 1
Fatigue G1–2, patients [2, 8]: 19
Fatigue G3–4, patients [2, 8]: 3
Lymphopenia G1–2, % [2, 8]: 31%
Lymphopenia G3–4, % [2, 8]: 3%
Lymphopenia G3–4, patients [2, 8]: 1
Nausea G1–2, patients [2, 8]: 13
Nausea G3–4, % [2, 8]: 15%
Nausea G3–4, patients [2, 8]: 6
Neutropenia G1–2, % [2, 8]: 3%
Neutropenia G1–2, patients [2, 8]: 1
Poor wound healing G1–2, patients [2, 8]: 2
Rash G1–2, patients [2, 8]: 15
Stomatitis G1–2, patients [2, 8]: 16
Thrombocytopenia G1–2, % [2, 8]: 21%
Thrombocytopenia G1–2, patients [2, 8]: 8
Thrombocytopenia G3–4, % [2, 8]: 3%
Thrombocytopenia G3–4, patients [2, 8]: 1
Vitiligo G1–2, % [2, 8]: 5%
Vitiligo G1–2, patients [2, 8]: 2
Weight loss G1–2, % [2, 8]: 18%
Weight loss G1–2, patients [2, 8]: 7
Anemia G1–2, % [2, 9]: 9%
Anemia G1–2, patients [2, 9]: 1
Anemia G3–4, % [2, 9]: 9%
Anemia G3–4, patients [2, 9]: 1
Anorexia G1–2, % [2, 9]: 36%
Anorexia G1–2, patients [2, 9]: 4
Diarrhea G1–2, patients [2, 9]: 3
Fatigue G1–2, patients [2, 9]: 5
Lymphopenia G1–2, % [2, 9]: 45%
Lymphopenia G1–2, patients [2, 9]: 5
Nausea G1–2, patients [2, 9]: 4
Nausea G3–4, patients [2, 9]: 1
Neutropenia G1–2, patients [2, 9]: 1
Rash G1–2, patients [2, 9]: 3
Stomatitis G1–2, patients [2, 9]: 4
Thrombocytopenia G1–2, % [2, 9]: 36%
Thrombocytopenia G1–2, patients [2, 9]: 4
Thrombocytopenia G3–4, % [2, 9]: 9%
Thrombocytopenia G3–4, patients [2, 9]: 1
Weight loss G1–2, % [2, 9]: 18%
Weight loss G1–2, patients [2, 9]: 2
Anemia G1–2, % [2, 10]: 33%
Anemia G1–2, patients [2, 10]: 1
Anemia G3–4, % [2, 10]: 33%
Anemia G3–4, patients [2, 10]: 1
Anorexia G1–2, % [2, 10]: 33%
Anorexia G1–2, patients [2, 10]: 1
Diarrhea G1–2, % [2, 10]: 33%
Diarrhea G1–2, patients [2, 10]: 1
Fatigue G1–2, % [2, 10]: 67%
Fatigue G1–2, patients [2, 10]: 2
Lymphopenia G1–2, % [2, 10]: 33%
Lymphopenia G1–2, patients [2, 10]: 1
Rash G1–2, patients [2, 10]: 1
Stomatitis G1–2, patients [2, 10]: 1
Weight loss G1–2, % [2, 10]: 67%
Weight loss G1–2, patients [2, 10]: 2
Anal fissure G1–2, % [2, 11]: 11%
Anal fissure G1–2, patients [2, 11]: 1
Anemia G1–2, % [2, 11]: 22%
Anemia G1–2, patients [2, 11]: 2
Anemia G3–4, patients [2, 11]: 1
Anorexia G1–2, % [2, 11]: 56%
Anorexia G1–2, patients [2, 11]: 5
Anorexia G3–4, % [2, 11]: 11%
Anorexia G3–4, patients [2, 11]: 1
Constipation G1–2, % [2, 11]: 11%
Constipation G1–2, patients [2, 11]: 1
Diarrhea G1–2, % [2, 11]: 11%
Diarrhea G1–2, patients [2, 11]: 1
Fatigue G1–2, patients [2, 11]: 2
Fatigue G3–4, patients [2, 11]: 2
Lymphopenia G1–2, % [2, 11]: 33%
Lymphopenia G1–2, patients [2, 11]: 3
Nausea G1–2, patients [2, 11]: 4
Nausea G3–4, patients [2, 11]: 1
Rash G1–2, patients [2, 11]: 2
Stomatitis G1–2, patients [2, 11]: 4
Thrombocytopenia G1–2, % [2, 11]: 22%
Thrombocytopenia G1–2, patients [2, 11]: 2
Weight loss G1–2, patients [2, 11]: 1
Anal fissure G1–2, % [2, 12]: 6%
Anal fissure G1–2, patients [2, 12]: 1
Anemia G3–4, % [2, 12]: 6%
Anemia G3–4, patients [2, 12]: 1
Anorexia G1–2, % [2, 12]: 38%
Anorexia G1–2, patients [2, 12]: 6
Anorexia G3–4, % [2, 12]: 13%
Anorexia G3–4, patients [2, 12]: 2
Constipation G1–2, patients [2, 12]: 4
Diarrhea G1–2, % [2, 12]: 13%
Diarrhea G1–2, patients [2, 12]: 2
Dizziness G1–2, % [2, 12]: 13%
Dizziness G1–2, patients [2, 12]: 2
Dysguesia G1–2, patients [2, 12]: 2
Dysguesia G3–4, patients [2, 12]: 1
Elevated creatinine G1–2, patients [2, 12]: 2
Elevated creatinine G3–4, patients [2, 12]: 1
Fatigue G1–2, patients [2, 12]: 10
Fatigue G3–4, patients [2, 12]: 1
Lymphopenia G1–2, % [2, 12]: 38%
Lymphopenia G1–2, patients [2, 12]: 6
Lymphopenia G3–4, % [2, 12]: 6%
Lymphopenia G3–4, patients [2, 12]: 1
Nausea G1–2, patients [2, 12]: 5
Nausea G3–4, % [2, 12]: 25%
Nausea G3–4, patients [2, 12]: 4
Poor wound healing G1–2, patients [2, 12]: 2
Rash G1–2, patients [2, 12]: 9
Stomatitis G1–2, patients [2, 12]: 7
Thrombocytopenia G1–2, % [2, 12]: 13%
Thrombocytopenia G1–2, patients [2, 12]: 2
Vitiligo G1–2, patients [2, 12]: 2
Weight loss G1–2, % [2, 12]: 13%
Weight loss G1–2, patients [2, 12]: 2
Grade 3 pulmonary tumor abscess ([2]; head and neck cancer patient with history of aspiration, cycle 3): One patient
Recommended phase II dose of HCQ ([2]; in combination with TEM 25 mg weekly): 600 mg twice daily
Maximum tolerated dose (MTD) of HCQ ([2]; in combination with TEM 25 mg weekly, up to 1200 mg/d): not reached; also recorded: not defined
Grade 4 cholangitis and sepsis during tumor regression ([2]; melanoma patient with large gall bladder metastases, cohort not stated): One patient
